According to PMC3090455 (Analytical biochemistry, 2011):

Experiments:
[1] = target: T1, rat mEH (Rattus norvegicus, UniProt P07687); assay: Inhibition potency assay with fluorescent substrate 11, rat mEH; format: biochemical
T1 sequence (P07687 1-455): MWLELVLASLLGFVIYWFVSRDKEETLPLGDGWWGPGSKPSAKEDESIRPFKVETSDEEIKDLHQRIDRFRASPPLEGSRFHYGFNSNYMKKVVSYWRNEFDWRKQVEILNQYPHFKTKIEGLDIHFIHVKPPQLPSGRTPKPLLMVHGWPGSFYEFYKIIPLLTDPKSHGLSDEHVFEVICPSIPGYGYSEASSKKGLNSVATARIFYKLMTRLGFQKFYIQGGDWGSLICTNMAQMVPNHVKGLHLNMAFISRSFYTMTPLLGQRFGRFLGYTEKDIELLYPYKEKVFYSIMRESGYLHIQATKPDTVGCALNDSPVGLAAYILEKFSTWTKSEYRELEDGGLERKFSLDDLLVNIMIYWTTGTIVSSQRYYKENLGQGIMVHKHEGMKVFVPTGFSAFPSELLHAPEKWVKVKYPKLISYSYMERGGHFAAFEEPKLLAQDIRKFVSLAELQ
Procedure, shortened: (§1)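 Kinetic fluorescent format: baculovirus-expressed, partially purified enzyme in 100 mM Tris/HCl pH 8.5 with 0.1 mg/mL BSA (final human 1.6, rat 0.5 μg/mL), preincubated 5 min at 30°C with inhibitor (0–200 μM final, from DMSO). Substrate at 25 μM final (rat also tested at 2.5 μM). Naphthaldehyde followed 10 min at 30°C. IC50 regressed from ≥6 points in the linear region; three runs, each in triplicate.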

[2] = target: T1, rat mEH; assay: Inhibition potency assay with [3H]-cSO radiochemical substrate, rat mEH; format: biochemical
Procedure, shortened: (§2)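 Radiochemical format with [3H]-cis-stilbene oxide at 50 μM final. Partially purified recombinant enzyme: rat 1.0, human 3.2 μg/mL. Reaction in 100 mM Tris/HCl pH 9.0 with 0.1 mg/mL BSA, 5 min at 30°C, quenched with isooctane to extract remaining epoxide. Radioactive diol in the aqueous phase counted by liquid scintillation; run in triplicate.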

[3] = target: T2, human mEH (Homo sapiens, UniProt P07099); assay: Inhibition potency assay with [3H]-cSO radiochemical substrate, human mEH; format: biochemical
T2 sequence (P07099 1-455): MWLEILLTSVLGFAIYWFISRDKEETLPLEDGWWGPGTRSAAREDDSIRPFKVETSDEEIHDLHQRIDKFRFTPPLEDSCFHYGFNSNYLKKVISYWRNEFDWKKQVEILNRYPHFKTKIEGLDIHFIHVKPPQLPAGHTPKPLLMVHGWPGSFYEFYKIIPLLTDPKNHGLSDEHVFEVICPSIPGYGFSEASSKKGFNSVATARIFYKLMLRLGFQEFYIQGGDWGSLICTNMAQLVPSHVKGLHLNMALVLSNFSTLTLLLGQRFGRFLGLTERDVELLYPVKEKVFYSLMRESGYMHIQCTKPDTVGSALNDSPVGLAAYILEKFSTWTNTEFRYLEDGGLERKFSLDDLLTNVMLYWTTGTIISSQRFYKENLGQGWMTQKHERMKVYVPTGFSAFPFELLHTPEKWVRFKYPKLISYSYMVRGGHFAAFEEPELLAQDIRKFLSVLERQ
Procedure, shortened: as §2

[4] = target: T1, rat mEH; assay: High throughput screening end-point assay with 11, rat mEH; format: biochemical; settings: [I] 10 μM, [11] 25 μM, 30 min end-point, room temperature
Procedure, shortened: (§3)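 End-point screen of a pesticide library at 10 μM final. Recombinant partially purified enzyme (human 1.6, rat 0.5 μg/mL final) in 100 mM Tris/HCl pH 8.5 with 0.1 mg/mL BSA, preincubated with compounds 5 min at 30°C. Substrate added to 25 μM, then 30 min at room temperature in the dark before fluorescence reading (ex 330/em 465 nm). Buffer-only background and full-activity control wells; duplicate averages.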

[5] = target: T2, human mEH; assay: High throughput screening end-point assay with 11, human mEH; format: biochemical; settings: [I] 10 μM, [11] 25 μM, 30 min end-point, room temperature
Procedure, shortened: as §3

[6] = system: mEH; assay: Retest of screening hits in inhibition potency assay with 11; format: biochemical; settings: 10 μM
Procedure, shortened: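 Hits from the library screen retested at 10 μM in the kinetic fluorescent format: 5 min preincubation with partially purified enzyme in Tris/HCl pH 8.5 with BSA at 30°C. Then 25 μM substrate, with 6-methoxy-2-naphthaldehyde monitored for 10 min.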

[7] = system: mEH; assay: Retest of screening hits with cSO as substrate; format: biochemical; settings: suggests false positive in fluorescent assay
[8] = target: T2, human mEH; assay: Inhibition potency assay with fluorescent substrate 11, human mEH; format: biochemical
Procedure, shortened: as §1

[9] = Background; format: physicochemical; settings: [S] 50 μM, Tris/HCl 100 mM pH 9.0, 0.1 mg/mL BSA, 37°C, 4-nitrophenol absorbance
Procedure, shortened: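 Enzyme-free control wells held Tris/HCl (100 mM, pH 9.0, 0.1 mg/mL BSA), preincubated 5 min at 37°C. Substrate was added from a 5 mM DMSO stock working solution to 50 μM final, and product was read kinetically for 5 min. Read-out was 4-nitrophenol absorbance at […] fluorescence (ex 355/em 450 or ex 330/em 465 nm). Signals were converted to molar amounts via 0.005–0.5 μM standard curves; 8 replicates.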

[10] = target: T1, rat mEH; assay: Specific activity of rat mEH for absorbent/fluorescent substrates; format: biochemical; settings: [S] 50 μM, pH 9.0, 37°C, 4-nitrophenyl substrates
Procedure, shortened: (§4)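 Partially purified recombinant enzyme (0.5–80 μg/mL final) in 100 mM Tris/HCl pH 9.0 with 0.1 mg/mL BSA, preincubated 5 min at 37°C. Substrate added at 50 μM final from 5 mM DMSO stock; buffer-only wells gave background. Read kinetically for 5 min: 4-nitrophenol at 450 nm, or fluorescence (coumarin ex 355/em 450; naphthaldehyde ex 330/em 465). Signals converted via standard curves (0.005–0.5 μM); 8 replicates.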

[11] = target: T2, human mEH; assay: Specific activity of human mEH for absorbent/fluorescent substrates; format: biochemical; settings: [S] 50 μM, pH 9.0, 37°C, 4-nitrophenyl substrates
Procedure, shortened: as §4

[12] = substrate: COc1ccc2cc(C(C#N)OC(=O)OCC3CO3)ccc2c1; assay: Kinetic constants determination, rat mEH; format: biochemical; settings: other: Tris/HCl pH 9.0 100 mM, 0.1 mg/mL BSA, 37°C
[13] = substrate: COc1ccc2cc(C(C#N)OC(=O)OCC3CO3)ccc2c1; assay: Kinetic constants determination, human mEH; format: biochemical; settings: other: Tris/HCl pH 9.0 100 mM, 0.1 mg/mL BSA, 37°C
[14] = IC50, Rat mEH, 11 as substrate, [11] 25 μM, enzyme 0.5 μg/mL, pH 8.5, 30°C

Molecule: CCCCCCCCCSC(C)C(N)=O (stereo not drawn) [A, 2-nonylsulfanyl-propionamide]
- IC50 [1, 14]: 4200 ± 700 nM
- IC50 ([1]; IC50, rat mEH, 11 as substrate near its KM, [11] = 2.5 μM): 500 nM
- IC50 [2]: 400 ± 100 nM
- IC50 [3]: 500 ± 100 nM

Molecule: CC(C)[C@H](C(=O)O[C@H](C#N)c1cccc(Oc2ccccc2)c1)c1ccc(Cl)cc1 [Asana]
- inhibition of rat mEH in library screen [4]: significant inhibition
- inhibition of human mEH in library screen [5]: significant inhibition
- mEH inhibition on retest with 11 in the inhibition potency assay [6]: confirmed mEH inhibition
- mEH inhibition with cSO as substrate [7]: no inhibition was observed

Molecule: CCCCCCCC/C=C/CCCCCCCC(N)=O [B, elaidamide]
- IC50 ([1]; read-out: IC50, Rat mEH, 11 as substrate, [11] 25 μM, enzyme 0.5 μg/mL, pH 8.5, 30°C): 63000 ± 5000 nM
- IC50 ([8]; read-out: IC50, Human mEH, 11 as substrate, [11] 25 μM, enzyme 1.6 μg/mL, pH 8.5, 30°C): 140000 ± 13000 nM
- IC50 ([2]; read-out: IC50, Rat mEH, cSO as substrate, [cSO] 50 μM, enzyme 1.0 μg/mL): 500 ± 100 nM
- IC50 ([3]; read-out: IC50, Human mEH, cSO as substrate, [cSO] 50 μM, enzyme 3.2 μg/mL): 1000 ± 100 nM

Molecule: Brc1ccc(Oc2ccc(Br)cc2Br)c(Br)c1 [BDE47]
- inhibition of rat mEH in library screen [4]: significant inhibition
- inhibition of human mEH in library screen [5]: significant inhibition
- mEH inhibition on retest with 11 in the inhibition potency assay [6]: confirmed mEH inhibition
- mEH inhibition with cSO as substrate [7]: no inhibition was observed

Molecule: CCCCCCC(O)CCCCCCCCCCC(N)=O (stereo not drawn) [C, 12-hydroxy-octadecanamide]
- IC50 [1, 14]: 123000 ± 13000 nM
- IC50 [8]: > 200000 nM
- IC50 [2]: 1100 ± 100 nM
- IC50 [3]: 2600 ± 300 nM

Molecule: O=C(OCC1CO1)Oc1ccc([N+](=O)[O-])cc1 (stereo not drawn) [compound 6, 4-Nitrophenyl (oxiran-2-yl)methyl carbonate]
- background hydrolysis [9]: 0.31 ± 0.02 nmol/min
- Rat mEH S/B (signal to background ratio) [10]: 5
- Rat mEH S/N (signal to noise ratio) [10]: 32
- Rat mEH Spec. act. [10]: 29 ± 2 nmol/min/mg
- Rat mEH Z' (screening window coefficient) [10]: 0.67
- Human mEH S/B (signal to background ratio) [11]: 3
- Human mEH S/N (signal to noise ratio) [11]: 53
- Human mEH Spec. act. [11]: 51 ± 2 nmol/min/mg
- Human mEH Z' (screening window coefficient) [11]: 0.82

Molecule: Oc1cc(Cl)ccc1Oc1ccc(Cl)cc1Cl [triclosan]
- inhibition of rat mEH in library screen [4]: significant inhibition
- inhibition of human mEH in library screen [5]: significant inhibition
- mEH inhibition on retest with 11 in the inhibition potency assay [6]: confirmed mEH inhibition
- mEH inhibition with cSO as substrate [7]: no inhibition was observed

B1: rat mEH (Rattus norvegicus) (protein)
chain: T1 sequence (P07687 1-455)
- Km [12]: 2.3 ± 0.4 µM
- Vmax [12]: 0.089 µmol/min/mg
- Vmax/Km [12]: 40000 µL/min/mg

B2: human mEH (Homo sapiens) (protein)
chain: T2 sequence (P07099 1-455)
- Km [13]: 3.8 ± 0.6 µM
- Vmax [13]: 0.042 µmol/min/mg
- Vmax/Km [13]: 11000 µL/min/mg
